Measurements from ChEMBL document CHEMBL3621166, “Synthesis, Structure-Activity Relationship, and Mechanistic Investigation of Lithocholic Acid Amphiphiles for Colon Cancer Therapy” (Medchemcomm, 2015).
The source made the active and inactive calls. No cut-off for these calls is given here.

Key:
[1] = Cytotoxicity against human HCT8 cells assessed as cell viability after 48 hrs by MTT assay; assay type: functional, cell-based; details: HCT-8, 48 h
[2] = Cytotoxicity against human DLD1 cells assessed as cell viability after 48 hrs by MTT assay; assay type: functional, cell-based; details: DLD-1, 48 h
[3] = test system: HCT-116; assay: Cytotoxicity against human HCT116 cells assessed as cell viability after 48 hrs by MTT assay; assay type: functional, cell-based; details: HCT-116, 48 h
[4] = Retention time of the compound by HPLC method; assay type: physicochemical
[5] = test system: HCT-116; assay: Induction of apoptosis in human HCT116 cells assessed as early apoptotic cells at 50 uM after 48 hrs using annexin-V FITC and propidium iodide staining by flow cytometry (reference value: 4.80%); assay type: functional
[6] = test system: HCT-116; assay: Induction of apoptosis in human HCT116 cells assessed as early apoptotic cells at 15 uM after 48 hrs using annexin-V FITC and propidium iodide staining by flow cytometry (reference value: 4.80%); assay type: functional
[7] = test system: DLD-1; assay: Inhibition of colony formation in human DLD1 cells at 15 to 50 uM after 2 weeks using crystal violet staining; assay type: functional, cell-based
Summary of the method: (§1)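 Cells plated at 200 per well and treated after 24 h adherence at 15, 25 or 50 μM. Colonies stained with crystal violet after 2 weeks and counted. Plating efficiency taken from untreated wells, survival fraction from treated colony counts. Two experiments in duplicate, mean ± SD.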

[8] = Cell cycle arrest in human HCT8 cells at 15 to 50 uM after 48 hrs using propidium iodide staining by FACS analysis; assay type: functional, cell-based; details: HCT-8
Summary of the method: (§2)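 Cells seeded at ~2 × 10^5 per well, treated after 24 h at 15, 25 and 50 μM for 48 h. Harvested by trypsin, washed in cold PBS and fixed in 70% ice-cold ethanol. RNase-treated 1 h at 37 °C, stained with propidium iodide (50 μg mL−1) 20 min at room temperature, and analysed by FACS. Triplicate, mean ± SD.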

[9] = test system: HCT-116; assay: Cell cycle arrest in human HCT116 cells at 15 to 50 uM after 48 hrs using propidium iodide staining by FACS analysis; assay type: functional, cell-based; summary of the method: as §2
[10] = test system: HCT-116; assay: Inhibition of colony formation in human HCT116 cells at 15 to 50 uM after 2 weeks using crystal violet staining; assay type: functional, cell-based; summary of the method: as §1
[11] = test system: HCT-116; assay: Induction of apoptosis in human HCT116 cells assessed as late apoptotic cells at 50 uM after 48 hrs using annexin-V FITC and propidium iodide staining by flow cytometry (reference value: 1.59%); assay type: functional
[12] = Cell cycle arrest in human DLD1 cells at 15 to 50 uM after 48 hrs using propidium iodide staining by FACS analysis; assay type: functional, cell-based; details: DLD-1; summary of the method: as §2
[13] = test system: HCT-8; assay: Inhibition of colony formation in human HCT8 cells at 15 to 50 uM after 2 weeks using crystal violet staining; assay type: functional, cell-based; summary of the method: as §1
[14] = test system: HCT-116; assay: Induction of apoptosis in human HCT116 cells assessed as late apoptotic cells at 25 uM after 48 hrs using annexin-V FITC and propidium iodide staining by flow cytometry (reference value: 1.59%); assay type: functional
[15] = test system: HCT-116; assay: Induction of apoptosis in human HCT116 cells assessed as late apoptotic cells at 15 uM after 48 hrs using annexin-V FITC and propidium iodide staining by flow cytometry (reference value: 1.59%); assay type: functional
[16] = test system: HCT-116; assay: Induction of apoptosis in human HCT116 cells assessed as early apoptotic cells at 25 uM after 48 hrs using annexin-V FITC and propidium iodide staining by flow cytometry (reference value: 4.80%); assay type: functional

| Structure (SMILES) | IC50 [1] | IC50 [2] | IC50 [3] | Retention_time [4] | Activity [5] | Activity [6] | inhibition [7] | Activity [8] | Activity [9] | inhibition [10] | Activity [11] | Activity [12] | inhibition [13] | Activity [14] | Activity [15] | Activity [16] |
| --- | --- | --- | --- | --- | --- | --- | --- | --- | --- | --- | --- | --- | --- | --- | --- | --- |
| COC(=O)CC[C@@H](C)[C@H]1CC[C@H]2[C@@H]3CC[C@@H]4C[C@H](OC(=O)C[n+]5ccc(N(C)C)cc5)CC[C@]4(C)[C@H]3CC[C@]12C.[Cl-] | 59.1 µM | 17 µM | 13.2 µM | 7.9 min | – | – | – | – | – | – | – | – | – | – | – | – |
| COC(=O)CC[C@@H](C)[C@H]1CC[C@H]2[C@@H]3CC[C@@H]4C[C@H](OC(=O)CN5CCOCC5)CC[C@]4(C)[C@H]3CC[C@]12C.Cl | 121 µM | 176 µM | 89 µM | 24.17 min | – | – | – | – | – | – | – | – | – | – | – | – |
| COC(=O)CC[C@@H](C)[C@H]1CC[C@H]2[C@@H]3CC[C@@H]4C[C@H](OC(=O)CN5CCNCC5)CC[C@]4(C)[C@H]3CC[C@]12C | 115 µM | 118 µM | 102 µM | – | – | – | – | – | – | – | – | – | – | – | – | – |
| C[C@H](CCC(=O)O)[C@H]1CC[C@H]2[C@@H]3CC[C@@H]4C[C@H](O)CC[C@]4(C)[C@H]3CC[C@]12C [LITHOCHOLIC ACID] | 97.4 µM | 173 µM | 81.1 µM | – | 21.89% | 10.21% | inactive | inactive | inactive | inactive | 13.15% | inactive | inactive | 11.54% | 8.88% | 18.79% |
| COC(=O)CC[C@@H](C)[C@H]1CC[C@H]2[C@@H]3CC[C@@H]4C[C@H](OC(=O)CN5CCSCC5)CC[C@]4(C)[C@H]3CC[C@]12C.Cl | 130 µM | 163 µM | 87.3 µM | 28.63 min | – | – | – | – | – | – | – | – | – | – | – | – |
| COC(=O)CC[C@@H](C)[C@H]1CC[C@H]2[C@@H]3CC[C@@H]4C[C@H](OC(=O)C[N+]5(C)CCCC5)CC[C@]4(C)[C@H]3CC[C@]12C.[Cl-] | 36.4 µM | 17 µM | 17.8 µM | 8.23 min | – | – | – | – | – | – | – | – | – | – | – | – |
